From PubChem
NALP1 yeast inh = NALP1 inhibition; S. cerevisiae NALP1/ASC/caspase-1 growth, X-gal OD620, 72 h; inhibition, % at 10 µM; 280,000 tested, 0.61% active; in the data active means inhibition mostly above about 24%, no sharp cut-off; inactive means mostly below about 32%
Bfl-1 A1 inh = inhibitors of the anti-apoptotic protein A1, read as caspase activation; MEF A1-2A-BIM cells, Caspase-Glo 3/7 luminescence, 3 h; percent of clofoctol response, vehicle zero; caspase activation, % (test concentration not listed); 330,000 tested, 0.066% active; AID 2462;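 active means over half of replicate activation scores above 10%, or exactly half above 10 with the replicate mean above 10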
MC4R barr agon = human MC4R agonism via beta-arrestin; AID 540308; P32245; activation, % at 8.9 µM; 360,000 tested, 0.98% active; U2OS MC4R beta-arrestin complementation, luminescence; percent of melanotan II response, DMSO zero;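 active means activation above a per-plate cutoff, the mean activation of sample wells on that plate plus 3 SD, cut at about 8% in these data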
Target sequence (P32245 whole entry, looked up): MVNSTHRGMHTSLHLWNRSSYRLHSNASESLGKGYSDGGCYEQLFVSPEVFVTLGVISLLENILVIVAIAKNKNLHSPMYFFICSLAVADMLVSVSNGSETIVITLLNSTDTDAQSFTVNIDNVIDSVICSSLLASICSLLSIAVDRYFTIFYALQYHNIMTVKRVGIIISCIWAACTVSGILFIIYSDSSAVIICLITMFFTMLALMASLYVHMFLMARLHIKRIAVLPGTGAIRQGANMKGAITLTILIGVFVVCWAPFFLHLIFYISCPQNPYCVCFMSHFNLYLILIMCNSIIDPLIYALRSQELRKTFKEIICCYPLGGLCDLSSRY
TbMetRS inhib = blocks T. brucei methionyl-tRNA synthetase activity. purified T. brucei MetRS, ATP depletion, Kinase-Glo luminescence. inhibition, % at 11.9 µM. 360,000 tested, 0.4% active;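 active means inhibition above a per-plate cutoff of the control wells' mean inhibition plus 3 SD, cut at about 5.5% in these data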;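 further: 0% = DMSO wells median and 100% = median of wells with control inhibitor compound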
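assay system = parasite MetRS enzyme | timing = 15 min preincubation, 2 h reaction, all 25 °C | evaluation = percent inhibition relative to median high and low control wells | medium = HEPES buffer containing pyrophosphatase, BSA, spermine, DTT | compound = single dose, 11.9 µM final nominal, 0.9% final DMSO | detection = Kinase-Glo luminescence, ATP depletion format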
NLRP3 yeast inh = NALP3 inhibition in yeast | Yeast reconstituted NLRP3/ASC/caspase-1, beta-gal luminescence, 24 h | inhibition, % at 10 µM | 330,000 tested, 0.39% active | AID 2825;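 active means inhibition of 50% or more; inactive means inhibition below 50%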;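 further: plate controls were induced DMSO wells for no effect and uninduced yeast grown without galactose for full effect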
MC4R antag cAMP = human MC4R antagonism in cAMP assay. MC4R-expressing cells, MTII-stimulated cAMP, LANCE TR-FRET. P32245. inhibition, % at 6.5 µM. 360,000 tested, 0.48% active. AID 540295;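 active means inhibition above its plate's cutoff, the mean of tested wells on that plate plus 3 SD, cut at about 29% in these data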;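 further: 0% = Melanotan II alone and 100% = Melanotan II plus saturating MCL0020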
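Material – human MC4R-expressing U2OS cells · Repeats – no replicates · Detection – TR-FRET with Eu-cAMP and labeled anti-cAMP, 671 nm · Times – compound 30 min, challenge 1 h, detection 1 h · Compound – single nominal compound dose of 6.5 µM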
TbMetRS confirm = confirmation of Trypanosoma brucei MetRS inhibitors; shares compounds with TbMetRS inhib; T. brucei MetRS enzyme, luminescence (ATP depletion); inhibition, % at 11.9 µM; 1,400 tested, 93% active; AID 624412; in the data active means inhibition above about 7%
Jurkat cytotox = counter-screen for T. brucei MetRS inhibitors: Jurkat cell cytotoxicity. shares compounds with TbMetRS inhib. Jurkat cells viability, ATP luminescence. inhibition, % at 8.3 µM. 1,400 tested, 12% active; in the data active means inhibition above about 15%;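 further: 0% = vehicle and 100% = reference inhibitor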
Tb MetRS inh FP = orthogonal test for Trypanosoma brucei MetRS inhibitors. 1,400 tested, 44% active. AID 651607. purified T. brucei MetRS, fluorescence polarization. inhibition, % at 11.9 µM. shares compounds with TbMetRS inhib; in the data active means inhibition above about 17%;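 further: 0% = vehicle wells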
An asterisk follows results filed as active; · = not tested or not shown. A selection: hits, their analogues and other compounds. The true share with any hit is near 2.5%.

SMILES	NALP1 yeast inh	Bfl-1 A1 inh	MC4R barr agon	TbMetRS inhib	NLRP3 yeast inh	MC4R antag cAMP	TbMetRS confirm	Jurkat cytotox	Tb MetRS inh FP
O=C(NCC(O)c1ccc([N+](=O)[O-])cc1)Nc1ccccc1 (stereo not drawn)	16	1	0	27*	-12	0	46*	-7	21*
C[C@H](O)[C@@H]1CN2CCc3c([nH]c4ccccc34)[C@@H]2C[C@@H]1N(C)C(=S)NCCc1ccccc1	·	·	·	7.8*	·	·	6.7*	6	11
CCOC(=O)Cn1c(=NC(=O)CN2C(=O)CCC2=O)sc2cc(S(N)(=O)=O)ccc21	36	0	3	0	7	6	·	·	·
CCCCNc1nc(NCc2ccccc2)nc2ccccc12	·	·	·	10*	·	·	22*	62*	5
COc1ccc(NC(=O)C2CCCN(S(=O)(=O)c3ccc(-n4cnnn4)cc3)C2)cc1 (stereo not drawn)	18	0	-1	-1	10	-3	·	·	·
O=C(CSc1nnc(CCc2nc3ccccc3[nH]2)n1-c1ccccc1)NCc1ccccc1	-7	0	0	6.2*	1	3	9.2*	5	-2
O=C(Nc1ccccc1Cl)OCC#CCOC(=O)Nc1ccccc1Cl	·	·	1	0	·	-4	·	·	·
COc1ccc(-c2ccc3[nH]c4c(c3c2)CCN2C(=O)[C@@H]([C@H](C)O)[C@@H](N(C)C(=O)Nc3cc(Cl)cc(Cl)c3)C[C@@H]42)cc1	·	·	0	7.8*	·	21	11*	13	12
Cc1cccc(C)c1NC(=O)c1csc([C@@H]2O[C@H](CO)[C@H](O)[C@H](O)[C@H]2O)n1	·	·	0	0	·	-1	·	·	·
COc1cccc(NC(=O)C(=O)NCc2ccncc2)c1	8	0	-3	0	-13	8	·	·	·
Cc1ccc(C2CC2C(=O)NNC(=S)Nc2ccc(Cl)cc2)cc1 (stereo not drawn)	10	0	-1	39*	8	13	67*	1	38*
Cc1ccc2nc(-c3ccc(SCC(=O)O)nc3)[nH]c2c1	-9	-10	0	10*	8	2	21*	-3	4
Nc1nonc1-n1nnc(C(=O)N/N=C/c2cccc(Cl)c2)c1CSc1ccc(Cl)cc1	4	0	2	0	6	10	·	·	·
CCN(CC(=O)Nc1ccc(OC)cc1)C(=O)c1ccc2c(c1)NC(=O)C(C)S2 (stereo not drawn)	·	0	-1	18*	18	23	48*	-1	24*
O=C(NCCCCCCNC(=O)c1ccccc1O)c1ccccc1O	27	0	-2	6.7*	13	-1	14*	8	6
CCOc1ccc(NC(=O)COC(=O)c2ccc3c(c2)C(=O)N(CCc2ccccc2)C3=O)cc1	24	-2	0	-1	17	4	·	·	·
CNC(=S)NNC(=O)c1ccc(=O)n(Cc2cccc(C(F)(F)F)c2)c1	-10	0	-1	6.1*	19	12	13*	-2	3
Cc1ccc(/C=N/NC(=O)c2nnn(-c3nonc3N)c2C(C)C)o1	18	1	-3	-1	4	-5	·	·	·
CC(=O)Nc1cc(-c2cccc(F)c2)cn2c(-c3ccc(S(C)(=O)=O)cc3)cnc12	·	·	2	1	·	15	·	·	·
CS(=O)(=O)N1CCN(c2ccccc2NC(=O)Nc2cccc(Cl)c2)CC1	-22	0	-2	8.4*	8	-5	24*	-4	74*
CC1CC1C(=O)OCc1cc(=O)n2cc(Br)ccc2n1 (stereo not drawn)	2	1	-1	0	8	4	·	·	·
CCNC(=S)NNC(=O)c1ccc(=O)n(Cc2ccccc2)c1	-28	0	-4	22*	17	6	37*	1	22*
CC(=O)NCCCOc1ccc([N+](=O)[O-])cc1Cl	0	0	-3	7.3*	10	11	14*	-1	5
Cc1ccccc1CC(=O)N1CCN(S(=O)(=O)c2ccc(Cl)s2)CC1	·	0	1	0	8	4	·	·	·
Cc1ccc2nc(C)c(CN3CCN(c4ccc([N+](=O)[O-])cc4Cl)CC3)n2c1	13	0	0	26*	11	-14	44*	47*	25*
SMILES	NALP1 yeast inh	Bfl-1 A1 inh	MC4R barr agon	TbMetRS inhib	NLRP3 yeast inh	MC4R antag cAMP	TbMetRS confirm	Jurkat cytotox	Tb MetRS inh FP
Nc1nc(Nc2cccc(F)c2)nc2ccccc12	14	-7	2	24*	15	-6	34*	15	20*
CCN(C(=O)CSc1nnc(-c2ccccc2OC)n1N)c1c(N)n(Cc2ccccc2)c(=O)[nH]c1=O	·	·	-2	0	·	-1	·	·	·
CC(=O)CSc1ccc(-c2nc3ccccc3[nH]2)cn1	12	-10	-2	1	11	0	·	·	·
O=C(CSc1nc2ncc(Cl)cc2[nH]1)NC1CCS(=O)(=O)C1 (stereo not drawn)	14	0	0	6.2*	1	2	22*	-7	5
O=C(Cn1cc(C(=O)C(=O)N2CCOCC2)c2ccccc21)Nc1cccc(C(F)(F)F)c1	·	·	-2	90*	·	1	97*	3	95*
CO/N=C(\c1nonc1N)N1CCN(c2ccc(Cl)cc2[N+](=O)[O-])CC1	-5	0	-1	16*	10	0	24*	10	21*
O=C(Cc1cccs1)NCc1cc(Cl)cc(Cl)c1	12	0	-1	56*	6	-1	73*	-2	44*
CCN(CC)S(=O)(=O)c1cc(C(=O)N(C)CC(=O)Nc2ccc(Cl)cc2)ccc1Cl	25	0	-1	43*	12	4	57*	1	24*
CC(C)(C)OC(=O)N1CCc2onc(-c3ccccc3F)c2C1=O	·	·	0	0	·	10	·	·	·
CN(c1ccc(OCC(=O)OCC(=O)Nc2ccc(OC(F)F)cc2)cc1)S(=O)(=O)c1cccs1	·	1	-2	0	2	9	·	·	·
O=C(COC(=O)[C@H](Cc1ccccc1)NC(=O)c1cccs1)NC1CC1	25	0	-1	-2	-15	21	·	·	·
O=C(CCC(=O)N1CCN(S(=O)(=O)c2ccccc2)CC1)c1ccc(Br)cc1	·	-1	-1	0	-4	7	·	·	·
C[C@H](CO)N1C[C@H](C)[C@@H](CN(C)S(=O)(=O)c2ccccc2)OCc2cnnn2CCCC1=O	·	·	0	1	·	17	·	·	·
